Activity calls are given as the source filed them. No cut-off for these calls is given here.
Assays:
[1] = biological target: T1, Serine/threonine-protein kinase WNK1 (Homo sapiens, UniProt Q9H4A3); test: Inhibition of TEV cleavage site-fused His6-tagged WNK1 (194 to 483 residues) (unknown origin) expressed in Rosetta (DE3) cells using GST-OSR1(314 to 344) peptide as substrate incubated for 2 hrs by kinase-glo luminescence assay
Target sequence in this assay (Q9H4A3 whole entry, the tested form may be a part): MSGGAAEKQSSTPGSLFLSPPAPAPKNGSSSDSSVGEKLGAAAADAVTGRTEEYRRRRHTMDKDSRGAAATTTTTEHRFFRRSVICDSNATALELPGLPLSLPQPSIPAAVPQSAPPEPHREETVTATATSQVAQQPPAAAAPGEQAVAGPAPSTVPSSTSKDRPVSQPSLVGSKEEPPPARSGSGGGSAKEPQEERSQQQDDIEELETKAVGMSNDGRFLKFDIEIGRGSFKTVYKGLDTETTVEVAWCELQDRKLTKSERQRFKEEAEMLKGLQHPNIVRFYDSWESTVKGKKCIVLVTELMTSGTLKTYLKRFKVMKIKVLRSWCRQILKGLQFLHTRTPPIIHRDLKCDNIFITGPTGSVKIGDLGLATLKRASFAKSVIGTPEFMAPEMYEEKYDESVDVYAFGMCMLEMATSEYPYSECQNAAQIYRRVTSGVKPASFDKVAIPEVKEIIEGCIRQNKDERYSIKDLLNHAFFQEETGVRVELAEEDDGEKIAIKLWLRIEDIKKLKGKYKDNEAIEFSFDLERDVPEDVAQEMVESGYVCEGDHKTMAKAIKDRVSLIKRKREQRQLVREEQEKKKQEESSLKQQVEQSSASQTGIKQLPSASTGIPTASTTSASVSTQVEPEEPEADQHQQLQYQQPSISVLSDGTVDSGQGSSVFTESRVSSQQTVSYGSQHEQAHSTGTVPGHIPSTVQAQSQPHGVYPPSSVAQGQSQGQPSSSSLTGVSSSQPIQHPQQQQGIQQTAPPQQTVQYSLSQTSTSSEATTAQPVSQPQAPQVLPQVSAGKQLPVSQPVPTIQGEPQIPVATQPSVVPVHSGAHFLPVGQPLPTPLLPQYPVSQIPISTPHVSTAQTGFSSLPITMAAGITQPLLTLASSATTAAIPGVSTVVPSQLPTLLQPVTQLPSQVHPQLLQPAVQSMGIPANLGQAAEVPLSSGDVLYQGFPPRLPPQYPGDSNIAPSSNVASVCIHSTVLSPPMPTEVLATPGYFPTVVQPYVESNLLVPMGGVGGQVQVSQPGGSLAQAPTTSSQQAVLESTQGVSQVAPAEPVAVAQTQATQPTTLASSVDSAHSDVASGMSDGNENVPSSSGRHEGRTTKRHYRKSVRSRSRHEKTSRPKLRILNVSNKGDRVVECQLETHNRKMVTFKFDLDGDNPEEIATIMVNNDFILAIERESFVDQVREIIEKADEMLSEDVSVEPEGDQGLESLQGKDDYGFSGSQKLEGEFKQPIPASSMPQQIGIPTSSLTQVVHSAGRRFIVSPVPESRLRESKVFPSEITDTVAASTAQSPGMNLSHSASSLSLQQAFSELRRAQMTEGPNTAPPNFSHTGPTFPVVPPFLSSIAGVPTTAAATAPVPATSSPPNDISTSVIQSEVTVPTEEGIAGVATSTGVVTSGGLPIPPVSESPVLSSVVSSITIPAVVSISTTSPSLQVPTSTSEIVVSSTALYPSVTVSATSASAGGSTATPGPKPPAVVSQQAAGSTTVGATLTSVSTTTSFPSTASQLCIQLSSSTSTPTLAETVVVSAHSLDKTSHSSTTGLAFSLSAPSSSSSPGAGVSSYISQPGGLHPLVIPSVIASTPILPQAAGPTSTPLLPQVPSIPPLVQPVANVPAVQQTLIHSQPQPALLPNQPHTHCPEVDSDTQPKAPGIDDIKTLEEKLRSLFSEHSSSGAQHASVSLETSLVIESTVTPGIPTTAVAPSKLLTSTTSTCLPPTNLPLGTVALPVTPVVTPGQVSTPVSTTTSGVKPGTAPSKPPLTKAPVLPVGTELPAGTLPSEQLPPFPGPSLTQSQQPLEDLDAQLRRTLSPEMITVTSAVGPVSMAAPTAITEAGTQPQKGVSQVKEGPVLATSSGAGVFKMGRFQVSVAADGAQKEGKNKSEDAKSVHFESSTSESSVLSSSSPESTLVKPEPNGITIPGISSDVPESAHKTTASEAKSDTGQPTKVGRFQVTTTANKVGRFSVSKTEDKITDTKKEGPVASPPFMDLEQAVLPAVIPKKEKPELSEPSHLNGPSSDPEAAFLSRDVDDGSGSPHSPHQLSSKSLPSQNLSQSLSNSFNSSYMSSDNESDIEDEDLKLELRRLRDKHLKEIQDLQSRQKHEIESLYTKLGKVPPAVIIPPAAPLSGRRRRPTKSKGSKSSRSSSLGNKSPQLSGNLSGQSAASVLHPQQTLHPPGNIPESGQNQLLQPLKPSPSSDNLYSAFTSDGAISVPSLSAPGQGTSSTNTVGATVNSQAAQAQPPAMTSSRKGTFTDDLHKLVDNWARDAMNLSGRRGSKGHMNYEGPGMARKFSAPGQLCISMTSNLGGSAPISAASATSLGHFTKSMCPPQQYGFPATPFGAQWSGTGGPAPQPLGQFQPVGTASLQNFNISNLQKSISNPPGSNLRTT

[2] = biological target: T1, Serine/threonine-protein kinase WNK1; test: Inhibition of TEV cleavage site-fused His6-tagged WNK1 (194 to 483 residues) (unknown origin) expressed in Rosetta (DE3) cells using GST-OSR1(314 to 344) peptide as substrate measured after 30 mins by [gamma-32P]-ATP based liquid scintillation counting analysis; format: biochemical
In short: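 Radiometric kinase assay using [γ-32P]ATP at low enzyme concentration. It was chosen over the luminescence format for more precise IC50 determination.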
Target sequence in this assay (Q9H4A3 whole entry, the tested form may be a part): as above

[3] = biological target: T1, Serine/threonine-protein kinase WNK1; test: Inhibition of WNK1 in human MDA-MB-231 cells assessed as reduction in OSR1 phosphorylation measured after 24 hrs by Western blot analysis; format: cell-based
In short: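 Endogenous OSR1 phosphorylation was measured in MDA-MB-231 breast cancer cells. Experiments were run in triplicate, and an IC50 was derived from the phosphorylation read-out.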
Target sequence in this assay (Q9H4A3 whole entry, the tested form may be a part): as above

MDA-MB-231 = test: Cytotoxicity against human MDA-MB-231 cells assessed as cell viability up to 12 uM measured after 24 hrs; format: toxicity, cell-based; conditions: mda-mb-231, 24 h
[4] = biological target: T1, Serine/threonine-protein kinase WNK1; test: Inhibition of WNK1 (unknown origin) at 10 uM relative to control
Target sequence in this assay (Q9H4A3 whole entry, looked up, the tested form may be a part): as the sequence (Q9H4A3 whole entry, the tested form may be a part) above

[5] = biological target: Serine/threonine-protein kinase WNK3 (Homo sapiens) (UniProt Q9BYP7); test: Inhibition of WNK3 (unknown origin) at 10 uM relative to control
Homo sapiens = species on record: Homo sapiens; test: Selectivity ratio of IC50 for WNK3 (118 to 409 residues) (unknown origin) expressed in Escherichia coli BL21 DE3 to IC50 for TEV cleavage site-fused His6-tagged WNK1 (194 to 483 residues) (unknown origin) expressed in Rosetta (DE3) cells
[6] = biological target: Serine/threonine-protein kinase WNK2 (Homo sapiens) (UniProt Q9Y3S1); test: Inhibition of WNK2 (unknown origin) at 10 uM relative to control
[7] = biological target: Mitogen-activated protein kinase 9 (Homo sapiens) (UniProt P45984); test: Inhibition of JNK2 (unknown origin) at 10 uM
[8] = biological target: Mitogen-activated protein kinase 10 (Homo sapiens) (UniProt P53779); test: Inhibition of JNK3 (unknown origin) at 10 uM

Serine/threonine-protein kinase WNK3 (Homo sapiens), sequence (Q9BYP7 whole entry, the tested form may be a part): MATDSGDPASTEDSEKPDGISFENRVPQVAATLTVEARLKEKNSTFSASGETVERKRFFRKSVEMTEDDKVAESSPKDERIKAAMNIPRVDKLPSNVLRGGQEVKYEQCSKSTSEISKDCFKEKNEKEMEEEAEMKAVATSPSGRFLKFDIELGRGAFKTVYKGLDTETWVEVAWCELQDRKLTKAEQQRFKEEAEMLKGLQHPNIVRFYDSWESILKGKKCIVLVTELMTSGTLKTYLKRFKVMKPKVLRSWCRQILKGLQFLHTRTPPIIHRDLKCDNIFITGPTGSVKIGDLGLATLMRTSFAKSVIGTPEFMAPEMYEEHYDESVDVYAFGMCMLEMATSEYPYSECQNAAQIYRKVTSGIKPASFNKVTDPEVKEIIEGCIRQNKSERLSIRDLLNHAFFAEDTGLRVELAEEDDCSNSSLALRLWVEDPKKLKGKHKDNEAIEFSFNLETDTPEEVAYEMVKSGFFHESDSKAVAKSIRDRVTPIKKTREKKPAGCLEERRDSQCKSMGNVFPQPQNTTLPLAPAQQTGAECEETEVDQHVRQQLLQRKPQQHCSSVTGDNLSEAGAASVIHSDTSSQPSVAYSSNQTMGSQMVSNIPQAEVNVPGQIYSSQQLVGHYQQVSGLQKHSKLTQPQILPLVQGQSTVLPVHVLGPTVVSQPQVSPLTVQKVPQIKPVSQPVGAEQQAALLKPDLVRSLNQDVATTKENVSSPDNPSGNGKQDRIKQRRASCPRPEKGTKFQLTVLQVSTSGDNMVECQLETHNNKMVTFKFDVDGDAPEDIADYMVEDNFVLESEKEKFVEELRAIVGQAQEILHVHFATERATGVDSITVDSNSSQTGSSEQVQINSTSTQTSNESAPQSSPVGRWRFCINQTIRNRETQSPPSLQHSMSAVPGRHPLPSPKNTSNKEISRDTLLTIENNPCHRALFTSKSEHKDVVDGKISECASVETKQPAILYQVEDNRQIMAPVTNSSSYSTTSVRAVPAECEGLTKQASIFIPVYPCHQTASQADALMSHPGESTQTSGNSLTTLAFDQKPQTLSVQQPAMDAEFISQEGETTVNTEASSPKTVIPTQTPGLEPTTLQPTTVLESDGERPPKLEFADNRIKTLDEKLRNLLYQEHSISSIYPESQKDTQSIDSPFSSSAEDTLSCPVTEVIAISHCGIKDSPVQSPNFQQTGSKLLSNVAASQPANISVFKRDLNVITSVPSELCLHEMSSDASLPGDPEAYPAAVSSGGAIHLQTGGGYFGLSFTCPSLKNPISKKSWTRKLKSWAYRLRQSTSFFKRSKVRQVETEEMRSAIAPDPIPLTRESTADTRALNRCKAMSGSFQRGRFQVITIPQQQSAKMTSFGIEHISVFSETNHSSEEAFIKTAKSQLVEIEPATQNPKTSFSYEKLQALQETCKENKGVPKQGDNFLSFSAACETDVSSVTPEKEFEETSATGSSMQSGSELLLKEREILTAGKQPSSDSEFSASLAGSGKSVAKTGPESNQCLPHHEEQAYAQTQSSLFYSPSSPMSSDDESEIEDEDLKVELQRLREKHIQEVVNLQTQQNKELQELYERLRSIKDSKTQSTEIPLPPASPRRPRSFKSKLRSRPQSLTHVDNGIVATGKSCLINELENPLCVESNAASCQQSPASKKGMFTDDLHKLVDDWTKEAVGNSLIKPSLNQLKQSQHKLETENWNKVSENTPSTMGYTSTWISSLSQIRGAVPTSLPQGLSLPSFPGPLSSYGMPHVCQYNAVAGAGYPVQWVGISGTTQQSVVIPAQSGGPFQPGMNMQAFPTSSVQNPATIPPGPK
Mitogen-activated protein kinase 9 (Homo sapiens), sequence (P45984 whole entry, looked up): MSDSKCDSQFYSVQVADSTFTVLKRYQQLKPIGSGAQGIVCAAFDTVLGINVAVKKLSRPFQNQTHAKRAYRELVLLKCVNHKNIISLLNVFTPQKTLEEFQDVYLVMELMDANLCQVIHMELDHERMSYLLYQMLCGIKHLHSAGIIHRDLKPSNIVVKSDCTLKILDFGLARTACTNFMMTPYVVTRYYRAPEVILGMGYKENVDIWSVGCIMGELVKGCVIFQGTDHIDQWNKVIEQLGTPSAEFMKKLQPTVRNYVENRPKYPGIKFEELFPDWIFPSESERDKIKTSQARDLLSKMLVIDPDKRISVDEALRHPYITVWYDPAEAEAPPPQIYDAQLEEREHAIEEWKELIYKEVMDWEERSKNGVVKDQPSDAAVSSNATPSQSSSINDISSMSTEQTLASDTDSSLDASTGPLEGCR

| Compound | IC50 [1] | IC50 [2] | further results |
| --- | --- | --- | --- |
| CS(=O)(=O)c1ccc(NC2CCCCC2)c([N+](=O)[O-])c1 | > 1000 µM | – | – |
| O=[N+]([O-])c1cc(S(=O)(=O)C(Cl)(Cl)Br)ccc1NCCCc1ccccc1 | 79 µM | 6 µM | inhibition [4]: 20%; inhibition [6]: 20%; inhibition [7]: Active; inhibition [8]: Active |
| O=S(=O)(c1ccc(NC2CCCCC2)cc1)C(Cl)(Cl)Br | > 1000 µM | – | – |
| O=[N+]([O-])c1ccccc1NC1CCCCC1 | > 1000 µM | – | – |
| CN1CCN(c2ccc(S(=O)(=O)C(Cl)(Cl)Br)cc2[N+](=O)[O-])CC1 | > 1000 µM | – | – |
| O=[N+]([O-])c1cc(S(=O)(=O)C(F)(F)F)ccc1NC1CCCCC1 | > 1000 µM | > 1000 µM | – |
| O=[N+]([O-])c1cc(S(=O)(=O)C(Cl)(Cl)Br)ccc1NC1CCCC1 | 93 µM | 6.5 µM | – |

Further lines, with some results ahead:

| IC50 [1] | IC50 [2] | Compound | further results |
| --- | --- | --- | --- |
| 4 µM | 1.6 µM | O=[N+]([O-])c1cc(S(=O)(=O)C(Cl)(Cl)Br)ccc1NC1CCCCC1 | IC50 [3]: 4.3 µM; Activity (MDA-MB-231): Non-Toxic; inhibition [4]: 20%; inhibition [5]: 20%; Ratio IC50 (Homo sapiens): 10 |
| > 1000 µM | – | O=[N+]([O-])c1cc(S(=O)(=O)C(Cl)(Cl)Cl)ccc1NC1CCCCC1 | – |
| 76 µM | 7.2 µM | O=[N+]([O-])c1cc(S(=O)(=O)C(Cl)(Cl)Br)ccc1Nc1ccccc1 | – |
| > 1000 µM | – | O=[N+]([O-])c1cc(S(=O)(=O)C(Cl)Cl)ccc1NC1CCCCC1 | – |
| 15 µM | 5 µM | O=[N+]([O-])c1cc(S(=O)(=O)C(Cl)(Cl)Br)ccc1NCc1ccco1 | – |
| > 1000 µM | – | CCS(=O)(=O)c1ccc(NC2CCCCC2)c([N+](=O)[O-])c1 | – |
